# Measurements: paper PMC6237275 (Chemical science, 2013)
# Residues, ends and D or L forms follow the SMILES beside them.
# Columns and labels:
# [1] = system: CtBP1 homodimerization (CtBP1 fused to 434 repressor); experiment: CtBP1 reverse two-hybrid system; type: cell-based; conditions: for Target (homodimerization disrupted in RTHS): CtBP1 and CtBP2 RTHS, SICLOPPS; for Rank (top 3 CtBP1/CtBP2 inhibitors identified by SICLOPPS): ranked by drop spotting, CtBP1/CtBP2 RTHS
# Method in brief: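 E. coli reverse two-hybrid hosts carry SICLOPPS cyclic peptide library plasmids; only clones whose peptide disrupts CtBP homodimerization survive on selective media. For CtBP1, 104 surviving colonies were picked, and their plasmids were isolated and retransformed into the CtBP1 RTHS. For drop-spotting, 2.5 μL of serial cell dilutions go onto selective plates with and without […].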
# [2] = system: CtBP2 homodimerization (CtBP2 fused to 434 repressor); experiment: CtBP2 reverse two-hybrid system; type: cell-based; conditions: arabinose-induced peptide production; 50 μM IPTG; minimal (selective) media
# GST–CtBP1 / His–CtBP1 = experiment: GST pull down assay; type: biochemical; conditions: presence of NADH; 50 mM Tris–HCl pH 7.2 pull-down buffer
# Method in brief: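 Recombinant GST-CtBP1 and His-CtBP1 are expressed in E. coli and purified on glutathione or nickel resin, with 30 min 0.25 mM pyruvate on-resin to oxidize bound NADH. 10 mg mL−1 bacterial lysate blocks nonspecific binding.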
# CtBP1 (His–CtBP1) = CtBP1 (His–CtBP1) (Homo sapiens, UniProt Q13363); experiment: FRET-based CtBP1/NADH-binding assay
# lactate dehydrogenase = experiment: Lactate dehydrogenase activity; type: biochemical; conditions: at concentrations of up to 100 μM
# MCF-7 cells [3] = experiment: Time-lapse video microscopy, peptide in medium, MCF-7; type: cell-based
# Method in brief: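 Cell-penetrating peptide or TAT alone goes into the medium of asynchronous MCF-7 cultures, imaged by time-lapse microscopy every 30 min for 65 h. Each cell's first mitosis is scored for abnormality (prolonged rounding, failed cytokinesis, death), with time in mitosis per cell. Total cell number increase is taken over the first 48 h. Fisher's exact test; experiments repeated at least twice.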
# MCF-7 cells [4] = experiment: Microinjection and time-lapse video microscopy, MCF-7; type: cell-based
# Method in brief: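 MCF-7 cells are synchronized 48 h in 0.1% FCS, then released with 10% serum. At 20 h post-release, cells are microinjected in PBS with 70 kDa FITC-dextran (1 μg μL−1) plus peptide (50 μM) or GST-fusion protein (1 μg μL−1). Controls are FITC-dextran alone or non-injected cells. Time-lapse images every 30 min; first mitosis scored for abnormality and duration. Fisher's exact test.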
# MDA-MB-453 cells = experiment: Microinjection and time-lapse video microscopy, MDA-MB-453; type: cell-based; conditions: microinjected 50 μM
# colon cancer cells = conditions: ref [36]; cited from earlier work
# breast cancer cells = conditions: ref [31]; cited from earlier work
# CtBPs = conditions: high concentrations of MTOB; ref [37]; cited from earlier work
# His–CtBP1 = experiment: Size exclusion chromatography of His–CtBP1; type: biochemical; conditions: increasing concentrations of NADH; Superdex 200, PBS
# [5] = system: CtBP1/CtBP2 dimerization (CFP–CtBP1, YFP–CtBP2) in COS-7 cells; experiment: CtBP cellular compartmentalization assay; type: cell-based; conditions: 100 μM
# Method in brief: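 COS-7 cells transfected with CFP–CtBP1 (pSCFP3A-based) and YFP–CtBP2 (pSYFP2-based) expression vectors. Test compound as TAT conjugate (100 μM) or 100 μM TAT added to medium. Expression and co-localization were imaged by fluorescence microscopy, and cells were scored by line analysis for cytoplasmic CFP–CtBP1, with cell numbers counted. Fisher's exact test on contingency tables versus TAT-treated cells.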
# MCF-7 cells [6] = experiment: Micronuclei assay, MCF-7; type: cell-based; conditions: up to 100 μM TAT; 48 h; >400 cells scored
# Method in brief: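 Peptides are added to the medium of asynchronous MCF-7 cultures, and cells are fixed after 48 h for micronuclei counting, with >400 cells scored per point. Data are mean ± SEM of triplicate wells from a representative of at least two independent experiments. One-way ANOVA with Tukey's post hoc test.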
compound,measurement,setting,value
CSCC[C@@H]1NC(=O)[C@H](CCCNC(=N)N)NC(=O)[C@H](C(C)C)NC(=O)[C@H](C(C)C)NC(=O)[C@H]([C@@H](C)O)NC(=O)[C@H](Cc2c[nH]c3ccccc23)NC(=O)CNC(=O)[C@H](CO)NC(=O)[C@H](Cc2ccc(O)cc2)NC1=O [CP61] (cyclo(GWTVVRMYS)),Target (homodimerization disrupted in RTHS),[1],CtBP1/CtBP2
same,Survival on selective media / disruption of CtBP1 homodimerization,"[1]; arabinose-induced peptide production, 50 μM IPTG, minimal (selective) media",Restoration of growth with arabinose
same,Rank (top 3 CtBP1/CtBP2 inhibitors identified by SICLOPPS),[1],1
same,Survival on selective media / disruption of CtBP2 homodimerization,[2],Restoration of growth with arabinose
same,Disruption of NADH-dependent association between GST–CtBP1 and His–CtBP1,GST–CtBP1 / His–CtBP1,disrupted
same,Reduction of NADH-dependent FRET signal (CtBP1–NADH interaction),"CtBP1 (His–CtBP1); excitation 285 nm, emission 425 nm, 300 nM His–CtBP1, room temperature","reduced upon addition of CP61, in a dose-dependent manner"
same,Mechanism of inhibition of NADH-binding,CtBP1 (His–CtBP1); maximum FRET signal at saturating NADH reduced in a CP61-dependent manner,allosteric mechanism for inhibition of NADH-binding
same,Effect on activity of lactate dehydrogenase,lactate dehydrogenase,no effect
same,Concentration inhibiting the cellular function of CtBPs,MCF-7 cells [3]; in cells (discussion summary),50 µM
same,Mitoses that were aberrant,"MCF-7 cells [4]; microinjected 50 μM, MCF-7, control-injected 10.2%, P < 0.0001 (Fig. 8a)",50.8%
same,Mean length of time in mitosis,"MCF-7 cells [4]; microinjected 50 μM, MCF-7, control-injected 1.9 h (Fig. 8b)",4 h
same,Length of time in mitosis (in words),MDA-MB-453 cells; MDA-MB-453 (Fig. 8b),did not affect the length of time MDA-MB-453 cells spent in mitosis
same,Percentage of mitoses that were aberrant (in words),"MDA-MB-453 cells; MDA-MB-453, P > 0.05 compared to control-injected",did not significantly affect the percentage of mitoses that were aberrant
"CSCCC(=O)C(=O)O [MTOB, 2-keto-4-methylthiobutyrate]",Repression of pro-apoptotic gene BIK,colon cancer cells,reverse the repression of the pro-apoptotic gene BIK in colon cancer cells
same,Repression of multiple CtBP-targeted genes,breast cancer cells,reverse the repression of multiple CtBP-targeted genes in breast cancer cells
same,Recruitment of CtBPs to target promoters,CtBPs,inhibiting the recruitment of CtBPs to target promoters
NC(=O)C1=CN([C@@H]2O[C@H](COP(=O)(O)OP(=O)(O)OC[C@H]3O[C@@H](n4cnc5c(N)ncnc54)[C@H](O)[C@@H]3O)[C@@H](O)[C@H]2O)C=CC1 [NADH],Monomer to dimer shift of CtBP1,His–CtBP1,shifted to a peak corresponding to dimeric CtBP1 in a dose-dependent manner
GRKKRRQRRRPPQ [TAT],Nuclear co-localization of CtBPs,[5],showed the expected co-localization with YFP–CtBP2 in the nucleus
same,Cells containing micronuclei,MCF-7 cells [6],Approximately 7%
same,Increase in cell numbers,"MCF-7 cells [3]; 50 μM, 48 hours",111%
GST–CtBP^DD: construct encoding the central dimerization domain (110–359) of CtBP2,Cells with aberrant mitosis phenotype,"MCF-7 cells [4]; protein injected at 1 μg μL−1 in PBS, MCF-7 (Fig. 7e)",45%
same,Time in mitosis (in words),"MCF-7 cells [4]; protein injected at 1 μg μL−1 in PBS, MCF-7 (Fig. 7f)","increased the time in mitosis, in line with that observed in CP61-treated cells"
SGW PLSTWY (head to tail) [CP68],Target (homodimerization disrupted in RTHS),[1],CtBP1/CtBP2
same,Rank (top 3 CtBP1/CtBP2 inhibitors identified by SICLOPPS),[1],2
SGW RLIRLY (head to tail) [CP65],Target (homodimerization disrupted in RTHS),[1],CtBP1/CtBP2
same,Rank (top 3 CtBP1/CtBP2 inhibitors identified by SICLOPPS),[1],3
